Data set [1] relates to Rattus norvegicus. Briefly: Gastrointestinal toxicity in albino rat assessed as ulcerogenic indicates at dose 30 mg/kg, po. The note with it: in vivo.
A further data set has as its system Mus musculus. Briefly: Analgesic activity in albino mouse inhibition of acetic acid-induced writhing response at 10 mg/kg, po. It is filed as functional. Also noted: scale not given: the % may be the effect or the level left.
For data set [2], the system named is Rattus norvegicus. The data set is described as follows: Antiinflammatory activity in rat assessed as inhibition of carrageenan-induced paw edema at 10 mg/kg, po. It is filed as functional. In a few lines: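 Rats, six per group, received the drug suspended in 1% CMC orally 30 min before carrageenan; one group served as control. Carrageenan was given as 0.05 mL of 1% w/v in 0.9% saline under the plantar aponeurosis of the right hind paw.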

Another data set relates to Gastric mucosa. The data set is described as follows: Inhibition of lipid peroxidation assessed as malondialdehyde level per 100 mg of gastric mucosa isolated from albino rat at dose 30 mg/kg, po.
In data set [3] the target is T1, Prostaglandin G/H synthase 1 (Ovis aries, UniProt P05979).
T1 sequence (P05979 whole entry): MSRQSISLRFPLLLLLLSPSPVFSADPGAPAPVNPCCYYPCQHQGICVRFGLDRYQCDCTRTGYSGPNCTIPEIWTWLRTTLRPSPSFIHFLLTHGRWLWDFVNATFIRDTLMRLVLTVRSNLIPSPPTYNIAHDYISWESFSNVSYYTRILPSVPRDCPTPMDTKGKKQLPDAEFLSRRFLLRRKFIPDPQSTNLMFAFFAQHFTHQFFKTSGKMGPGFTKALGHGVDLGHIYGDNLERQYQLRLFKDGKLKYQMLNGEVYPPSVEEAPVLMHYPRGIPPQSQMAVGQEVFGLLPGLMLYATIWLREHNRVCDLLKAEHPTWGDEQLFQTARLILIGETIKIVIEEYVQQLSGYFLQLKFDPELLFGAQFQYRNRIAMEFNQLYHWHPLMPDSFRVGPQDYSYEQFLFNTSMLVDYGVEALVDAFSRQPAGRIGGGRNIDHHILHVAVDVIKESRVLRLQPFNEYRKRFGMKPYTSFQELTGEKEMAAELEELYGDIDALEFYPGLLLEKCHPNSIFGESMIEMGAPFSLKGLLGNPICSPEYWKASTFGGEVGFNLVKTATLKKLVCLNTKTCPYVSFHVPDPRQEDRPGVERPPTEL
Briefly: Inhibition of ovine COX1 by enzyme-immuno assay.

As for `O=C(CCc1nnc(-c2ccccc2)o1)c1ccc(-c2ccccc2)cc1`, in the data set with Rattus norvegicus [1], the UI stood at 0.4. The same compound had an Activity in the data set on Mus musculus of 51.3%. Moreover, the inhibition in vivo at 10 mg/kg with Rattus norvegicus [2] came out at 43.7%. Further, the MDA content at 30 mg/kg in the data set with Gastric mucosa was 4.3 nmol MDA/100 mg tissue.
On to `O=C(CCc1nnc(COc2ccc3ccccc3c2)o1)c1ccc(-c2ccccc2)cc1`, for which, in data set [3], 48.4 µM corresponded to half-maximal inhibition (IC50). The compound further displayed an Activity with Mus musculus of 68.6%. Besides, the inhibition in vivo at 10 mg/kg in the data set with Rattus norvegicus [2] is 59.4%. In the data set on Gastric mucosa, the MDA content at 30 mg/kg worked out at 5.9 nmol MDA/100 mg tissue.
On the same counts, the results for `O=C(CCc1nnc(-c2ccc([N+](=O)[O-])cc2)o1)c1ccc(-c2ccccc2)cc1` are 42.6 µM, 45.8%, 56.2% and 4.3 nmol MDA/100 mg tissue.
As for `O=C(CCc1nnc(Cc2ccccc2)o1)c1ccc(-c2ccccc2)cc1`, the UI in the data set on Rattus norvegicus [1] worked out at 0.5. Also, the Activity in the data set with Mus musculus was 54.1%. Further, the inhibition in vivo at 10 mg/kg in the data set with Rattus norvegicus [2] amounted to 50%. Besides, in the data set with Gastric mucosa, the MDA content at 30 mg/kg was found to be 5.8 nmol MDA/100 mg tissue.
`O=C(CCc1nnc(COc2ccccc2)o1)c1ccc(-c2ccccc2)cc1`: the UI with Rattus norvegicus [1] was found to be 0.6. For the same compound, in the data set on Mus musculus, the Activity worked out at 55.8%. Moreover, the inhibition in vivo at 10 mg/kg in the data set with Rattus norvegicus [2] is 53.1%. Besides, the MDA content at 30 mg/kg in the data set on Gastric mucosa was 5.8 nmol MDA/100 mg tissue.
Take `O=C(O)CCC(=O)c1ccc(-c2ccccc2)cc1` [FENBUFEN]: the IC50 in data set [3] worked out at 3.9 µM. The compound further displayed an Activity in the data set on Mus musculus of 54.1%. Also, the inhibition in vivo at 10 mg/kg in the data set with Rattus norvegicus [2] was found to be 56.3%. In addition, the MDA content at 30 mg/kg with Gastric mucosa came to 6.8 nmol MDA/100 mg tissue.
`O=C(O)Cc1ccccc1Nc1c(Cl)cccc1Cl` [DICLOFENAC] showed an Activity in the data set with Mus musculus of 70.3%. Also, the inhibition in vivo at 10 mg/kg with Rattus norvegicus [2] is 65.6%. Moreover, in the data set with Gastric mucosa, the MDA content at 30 mg/kg is 8.9 nmol MDA/100 mg tissue.
`CC(=O)Oc1ccccc1-c1nnc(CCC(=O)c2ccc(-c3ccccc3)cc2)o1`: in the data set on Rattus norvegicus [1], the UI came to 0.7. The same compound returned an Activity in the data set on Mus musculus of 56.3%. Also, the inhibition in vivo at 10 mg/kg in the data set with Rattus norvegicus [2] worked out at 43.7%. The MDA content at 30 mg/kg in the data set with Gastric mucosa was determined as 5.8 nmol MDA/100 mg tissue.
As to `O=C(CCc1nnc(-c2ccccc2Cl)o1)c1ccc(-c2ccccc2)cc1`, the UI in the data set with Rattus norvegicus [1] worked out at 0.5. The compound further registered an Activity with Mus musculus of 66.1%. Further, in the data set with Rattus norvegicus [2], the inhibition in vivo at 10 mg/kg came to 46.8%. Further, the MDA content at 30 mg/kg with Gastric mucosa came out at 5.7 nmol MDA/100 mg tissue.
Taken in the same sequence, the figures for `O=C(CCc1nnc(-c2ccc(Cl)cc2)o1)c1ccc(-c2ccccc2)cc1` were 0.6, 61.9%, 53.1% and 5.8 nmol MDA/100 mg tissue.
With `Cc1ccc(-c2nnc(CCC(=O)c3ccc(-c4ccccc4)cc3)o2)cc1`, in the data set with Rattus norvegicus [1], the UI worked out at 0.5. The Activity with Mus musculus was determined as 45.1%. For the same compound, the inhibition in vivo at 10 mg/kg in the data set with Rattus norvegicus [2] was 50%. Besides, in the data set with Gastric mucosa, the MDA content at 30 mg/kg was 5.8 nmol MDA/100 mg tissue.
Consider `O=C(CCc1nnc(-c2ccc(F)cc2)o1)c1ccc(-c2ccccc2)cc1`, for which the UI with Rattus norvegicus [1] stood at 0.6. Moreover, the Activity with Mus musculus was determined as 72.5%. The inhibition in vivo at 10 mg/kg in the data set on Rattus norvegicus [2] stood at 53.1%. In addition, the MDA content at 30 mg/kg with Gastric mucosa stood at 4.6 nmol MDA/100 mg tissue.
Compound `COc1ccc(-c2nnc(CCC(=O)c3ccc(-c4ccccc4)cc3)o2)cc1` had an IC50 in data set [3] of 52.3 µM. Besides, the Activity with Mus musculus was determined as 51.3%. In addition, in the data set with Rattus norvegicus [2], the inhibition in vivo at 10 mg/kg is 59.4%. Further, in the data set with Gastric mucosa, the MDA content at 30 mg/kg was 6.1 nmol MDA/100 mg tissue.
The compound `COc1ccc(-c2nnc(CCC(=O)c3ccc(-c4ccccc4)cc3)o2)cc1OC` gave an IC50 in data set [3] of 54.1 µM. The compound also registered an Activity with Mus musculus of 57.3%. Moreover, the inhibition in vivo at 10 mg/kg in the data set with Rattus norvegicus [2] is 62.5%. In addition, in the data set with Gastric mucosa, the MDA content at 30 mg/kg turned out to be 4.9 nmol MDA/100 mg tissue.

By inhibition in vivo is commonly meant the percentage by which the read-out fell short of the control. Broadly, the IC50 is the concentration at which inhibition is half-maximal.

For the origin of these results see ChEMBL document CHEMBL1153620 (Eur J Med Chem, 2009).
